Activity calls are given as the source filed them. No cut-off for these calls is given here.
Columns and labels:
[1] = target: T1, Broad substrate specificity ATP-binding cassette transporter ABCG2 (Homo sapiens, UniProt Q9UNQ0); experiment: Inhibition of human ABCG2 expressed in MDCK2 cells co-expressing GFP preincubated for 30 mins followed by Hoechst 33342 addition and measured every 60 sec for 120 mins by fluorescence assay; type: cell-based, MDCK-II
T1 sequence (Q9UNQ0 whole entry): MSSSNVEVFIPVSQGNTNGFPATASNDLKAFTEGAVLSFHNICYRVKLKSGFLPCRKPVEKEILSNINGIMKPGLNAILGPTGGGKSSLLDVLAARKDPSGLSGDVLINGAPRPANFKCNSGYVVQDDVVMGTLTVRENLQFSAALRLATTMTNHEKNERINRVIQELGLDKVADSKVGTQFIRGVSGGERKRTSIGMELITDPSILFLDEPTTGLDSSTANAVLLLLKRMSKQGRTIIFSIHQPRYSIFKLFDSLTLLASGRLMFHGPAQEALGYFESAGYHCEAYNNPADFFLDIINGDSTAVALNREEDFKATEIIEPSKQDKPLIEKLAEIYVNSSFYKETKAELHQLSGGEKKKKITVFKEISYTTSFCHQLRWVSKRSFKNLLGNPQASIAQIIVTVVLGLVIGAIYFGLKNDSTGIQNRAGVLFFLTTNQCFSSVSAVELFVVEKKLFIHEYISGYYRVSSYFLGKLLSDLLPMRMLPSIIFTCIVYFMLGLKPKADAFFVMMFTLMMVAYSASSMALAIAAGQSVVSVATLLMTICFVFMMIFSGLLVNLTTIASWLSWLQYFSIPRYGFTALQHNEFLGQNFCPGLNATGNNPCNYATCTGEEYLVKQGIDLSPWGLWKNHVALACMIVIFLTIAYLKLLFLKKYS
In short: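 MDCK II cells transfected with human ABCG2 cDNA C-terminally fused to GFP. Hoechst 33342 added at 1 µM final. Fluorescence (ex 355, em 460 nm) read every 60 s for 120 min. Steady-state means vs log concentration fitted by 3- or 4-parameter logistic to give IC50.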

[2] = target: T2, ABCG2 (Homo sapiens, UniProt Q9UNQ0); experiment: Inhibition of human ABCG2 expressed in MDCK2 cells co-expressing GFP preincubated for 30 mins followed by Hoechst 33342 addition and measured every 60 sec for 120 mins by fluorescence assay relative to control; type: cell-based, MDCK-II; conditions: probe Hoechst 33342, read-out: Imax
T2 sequence (Q9UNQ0 whole entry): T1 sequence (Q9UNQ0 whole entry)
In short: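 MDCK II cells transfected with human ABCG2 cDNA C-terminally fused to GFP. Steady-state means vs log concentration fitted by 3- or 4-parameter logistic to give IC50.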

[3] = target: T1, Broad substrate specificity ATP-binding cassette transporter ABCG2; experiment: Inhibition of human ABCG2 expressed in MDCK2 cells co-expressing GFP preincubated for 15 mins followed by pheophorbideA addition and measured after 2 hrs by flow cytometric analysis; type: cell-based, MDCK-II
In short: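 Pheophorbide A added to 0.5 µM final and incubated 2 h. Read by flow cytometry (ex 488, em 695/50 nm); GFP expression checked at 525/30 nm. IC50 from 3- or 4-parameter logistic fit.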

[4] = target: T2, ABCG2; experiment: Inhibition of human ABCG2 expressed in MDCK2 cells co-expressing GFP preincubated for 15 mins followed by pheophorbideA addition and measured after 2 hrs by flow cytometric analysis relative to control; type: cell-based, MDCK-II; conditions: probe pheophorbide A, read-out: Imax
[5] = target: T1, Broad substrate specificity ATP-binding cassette transporter ABCG2; experiment: Inhibition of human ABCG2-mediated multidrug resistance in MDCK2 cells assessed as potentiation of SN-38-induced cytotoxicity at 10 nM after 7 days by MTT assay relative to SN-38 alone; type: cell-based; conditions: mdck-ii, 168 h, 0.01 µM, time 7 day
In short: (§1)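 Time-dependent reversal in ABCG2-GFP MDCK II cells: SN-38 at 0.5 µM with modulator at 0, 10, 25 or 50 nM. Seeding density decreased with assay day (10,000 cells for day 1 down to 200 for day 7). MTT viability read daily for 7 days. Results normalised to medium-only cells or to SN-38 alone. Curve inflection points plotted vs modulator concentration to derive tmax, tmin, ctmin and c½tmax. Triplicates, at least three experiments; multiple t-test.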

[6] = target: T1, Broad substrate specificity ATP-binding cassette transporter ABCG2; experiment: Inhibition of human ABCG2-mediated multidrug resistance in MDCK2 cells assessed as potentiation of SN-38-induced cytotoxicity at 10 to 50 nM after 5 days by MTT assay; type: cell-based; conditions: mdck-ii, 120 h, dose 10-50 nM, time 5 day
[7] = target: T1, Broad substrate specificity ATP-binding cassette transporter ABCG2; experiment: Inhibition of human ABCG2-mediated multidrug resistance in MDCK2 cells assessed as potentiation of SN-38-induced cytotoxicity at 10 to 50 nM measured up to 7 days by MTT assay; type: cell-based; conditions: mdck-ii, 168 h, dose 10-50 nM, time <=7 day; in short: as §1
[8] = target: T1, Broad substrate specificity ATP-binding cassette transporter ABCG2; experiment: Inhibition of human ABCG2-mediated multidrug resistance in MDCK2 cells assessed as potentiation of SN-38-induced cytotoxicity by measuring time need to achieve half maximal cell death at 10 to 50 nM measured up to 7 days by MTT assay; type: cell-based; conditions: mdck-ii, 168 h, dose 10-50 nM, time <=7 day; in short: as §1
[9] = target: T1, Broad substrate specificity ATP-binding cassette transporter ABCG2; experiment: Inhibition of human ABCG2-mediated multidrug resistance in MDCK2 cells assessed as potentiation of SN-38-induced cytotoxicity by measuring half-maximal cell death acceleration at 10 to 50 nM measured at 5.75 days by MTT assay; type: cell-based, MDCK-II; conditions: dose 10-50 nM, time 5.7 day; read-out: Activity
In short: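 MDCK II cells transfected with human ABCG2–GFP were exposed to SN-38 at 0.5 µM final, alone or with modulator at 0, 10, 25 or 50 nM. Cells were seeded at 10,000 down to 200 per well according to read-out day and kept at 37 °C, 5% CO2. MTT viability was read daily for 7 days. Inflection points of the viability–time curves were regressed against modulator concentration. At least 3 independent experiments, triplicates.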

[10] = Growth inhibition of MDCK2 cells over expressing human ABCG2 after 72 hrs by MTT assay; type: ADME, cell-based, Canis lupus familiaris, MDCK-II; conditions: dog, MDCK2 cells overexpressing human ABCG2
In short: (§2)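 MTT viability assay. Compound dilutions in culture medium (3.2 to 1000 µM as prepared). About 2,000 cells per well, 72 h at 37 °C, 5% CO2. Culture medium set as 100% and 10% DMSO as 0% viability. MTT added for 1 h, formazan dissolved in DMSO, absorbance read at 570 nm with 690 nm background. GI50 from nonlinear regression of absorbance vs log concentration; at least three independent experiments, duplicates, mean ± SEM.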

[11] = Growth inhibition of MDCK2 cells after 72 hrs by MTT assay; type: cell-based, Canis lupus familiaris, MDCK-II; conditions: dog; in short: as §2
[12] = test system: ABCG2; experiment: Therapeutic ratio of GI50 for Growth inhibition of MDCK2 cells over expressing human ABCG2 to IC50 for inhibition of human ABCG2 expressed in MDCK2 cells co-expressing GFP preincubated for 30 mins followed by Hoechst 33342 addition and measured every 60 sec for 120 mins by fluorescence assay; type: toxicity, cell-based; conditions: dog, MDCK2 cells overexpressing human ABCG2, probe Hoechst 33342; read-out: TI
[13] = test system: ABCG2; experiment: Therapeutic ratio of GI50 for Growth inhibition of MDCK2 cells over expressing human ABCG2 to IC50 for inhibition of human ABCG2 expressed in MDCK2 cells co-expressing GFP preincubated for 15 mins followed by pheophorbideA addition and measured after 2 hrs by flow cytometric analysis; type: toxicity, cell-based; conditions: dog, MDCK2 cells overexpressing human ABCG2, probe pheophorbide A; read-out: TI
[14] = test system: MDCK-II; experiment: Cytotoxicity against MDCK2 cells over expressing human ABCG2 at 10 uM assessed as reduction in cell viability after 72 hrs by MTT assay; type: ADME, cell-based, Canis lupus familiaris; conditions: dog
In short: (§3)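 Single-concentration screen at 10 µM in MDCK II BCRP and parental MDCK II cells. MTT assay, 72 h at 37 °C, 5% CO2. Viability referenced to culture medium (100%) and 10% DMSO (0%). Mean ± SEM of at least three independent experiments with duplicates.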

[15] = test system: MDCK-II; experiment: Cytotoxicity against MDCK2 cells assessed as reduction in cell viability at 10 uM after 72 hrs by MTT assay; type: cell-based, Canis lupus familiaris; conditions: dog; in short: as §3
[16] = Effect on total ABCG2 in MDCK2 cells at 10 nM after 4 to 7 days in presence of SN-38 by Western blot analysis; type: ADME, cell-based, Canis lupus familiaris; conditions: dog, mdck-ii, 0.01 µM, time 4-7 day
In short: (§4)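 ABCG2-GFP MDCK II cells seeded in T25 flasks (86,000 for 4 days, 17,200 for 7 days). Exposed to modulator (10 nM) and/or SN-38 (0.5 µM) for 4 or 7 days. 15 µg protein run on stain-free 10% SDS-PAGE and transferred to PVDF. Probed with BXP-21 (1:200, overnight, 4 °C) and HRP secondary, ECL detection. Bands normalised to total protein and to the untreated control; one-sample t-test.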

[17] = Down regulation of ABCG2 in MDCK2 cells at 10 nM after 4 days by Western blot analysis; type: functional, Canis lupus familiaris, MDCK-II; conditions: time 4 day; in short: as §4
[18] = Down regulation of ABCG2 in MDCK2 cells at 10 nM after 7 days by Western blot analysis; type: functional, Canis lupus familiaris, MDCK-II; conditions: time 7 day; in short: as §4
[19] = target: T3, ATP-dependent translocase ABCB1 (Homo sapiens, UniProt P08183); experiment: Inhibition of human ABCB1 expressed in A2780/ADR cells preincubated for 30 mins followed by calcein AM addition and measured every 60 secs for 60 mins by fluorescence assay; type: cell-based
T3 sequence (P08183 whole entry): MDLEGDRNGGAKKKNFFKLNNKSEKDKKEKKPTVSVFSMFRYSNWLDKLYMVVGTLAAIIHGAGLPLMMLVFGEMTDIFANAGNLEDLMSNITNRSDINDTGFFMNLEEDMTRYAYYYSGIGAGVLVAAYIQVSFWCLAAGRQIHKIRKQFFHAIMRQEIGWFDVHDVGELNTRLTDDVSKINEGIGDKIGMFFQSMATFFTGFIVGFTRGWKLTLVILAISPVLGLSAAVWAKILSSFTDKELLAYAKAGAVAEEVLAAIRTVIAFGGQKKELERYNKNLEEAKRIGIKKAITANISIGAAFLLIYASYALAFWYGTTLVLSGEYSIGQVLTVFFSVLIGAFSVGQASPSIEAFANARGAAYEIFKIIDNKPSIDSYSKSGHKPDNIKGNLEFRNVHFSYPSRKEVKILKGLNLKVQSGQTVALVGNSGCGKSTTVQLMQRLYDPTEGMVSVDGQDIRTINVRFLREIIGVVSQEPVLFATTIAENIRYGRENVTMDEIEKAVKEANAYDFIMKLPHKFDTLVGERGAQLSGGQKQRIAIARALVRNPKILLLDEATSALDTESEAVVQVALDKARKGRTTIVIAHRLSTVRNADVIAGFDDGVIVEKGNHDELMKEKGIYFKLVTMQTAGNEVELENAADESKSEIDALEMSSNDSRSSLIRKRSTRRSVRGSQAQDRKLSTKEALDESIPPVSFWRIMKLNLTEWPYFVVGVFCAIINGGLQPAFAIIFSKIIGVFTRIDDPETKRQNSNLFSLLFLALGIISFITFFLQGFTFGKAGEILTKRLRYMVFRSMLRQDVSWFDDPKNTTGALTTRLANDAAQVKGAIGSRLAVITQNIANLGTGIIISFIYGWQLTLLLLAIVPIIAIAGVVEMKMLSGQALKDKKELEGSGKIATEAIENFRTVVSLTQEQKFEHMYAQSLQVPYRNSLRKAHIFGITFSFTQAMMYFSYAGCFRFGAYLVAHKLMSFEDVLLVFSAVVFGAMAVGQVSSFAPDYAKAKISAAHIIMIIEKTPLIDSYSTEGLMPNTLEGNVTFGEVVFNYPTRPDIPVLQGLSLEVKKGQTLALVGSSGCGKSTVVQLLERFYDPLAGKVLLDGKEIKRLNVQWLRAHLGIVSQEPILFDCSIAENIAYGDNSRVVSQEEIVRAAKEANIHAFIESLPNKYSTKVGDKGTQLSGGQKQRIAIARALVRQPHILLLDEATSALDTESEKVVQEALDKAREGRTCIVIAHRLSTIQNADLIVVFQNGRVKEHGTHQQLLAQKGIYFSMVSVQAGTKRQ
In short: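 ABCB1 in A2780/ADR cells (kept resistant by one passage in 1 µM doxorubicin every 10 passages). 30,000 cells per well in Krebs-HEPES buffer, preincubated 30 min at 37 °C with inhibitor. Calcein AM added from a 3.125 µM solution. Fluorescence (ex 485, em 520 nm) read every 60 s for 60 min. Initial linear slopes vs log concentration fitted to give IC50.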

[20] = target: T3, ATP-dependent translocase ABCB1; experiment: Inhibition of human ABCB1-mediated multidrug resistance in human A2780/ADR cells assessed as potentiation of doxorubicin-induced cytotoxicity by measuring half maximal reversal concentration after 72 hrs by MTT assay; type: cell-based
[21] = target: Multidrug resistance-associated protein 1 (Homo sapiens, UniProt P33527); experiment: Inhibition of human ABCC1-mediated multidrug resistance in MDCK2 cells assessed as potentiation of doxorubicin-induced cytotoxicity by measuring half maximal reversal concentration after 72 hrs by MTT assay; type: cell-based; conditions: mdck-ii
Chain of Multidrug resistance-associated protein 1 (P33527 whole entry): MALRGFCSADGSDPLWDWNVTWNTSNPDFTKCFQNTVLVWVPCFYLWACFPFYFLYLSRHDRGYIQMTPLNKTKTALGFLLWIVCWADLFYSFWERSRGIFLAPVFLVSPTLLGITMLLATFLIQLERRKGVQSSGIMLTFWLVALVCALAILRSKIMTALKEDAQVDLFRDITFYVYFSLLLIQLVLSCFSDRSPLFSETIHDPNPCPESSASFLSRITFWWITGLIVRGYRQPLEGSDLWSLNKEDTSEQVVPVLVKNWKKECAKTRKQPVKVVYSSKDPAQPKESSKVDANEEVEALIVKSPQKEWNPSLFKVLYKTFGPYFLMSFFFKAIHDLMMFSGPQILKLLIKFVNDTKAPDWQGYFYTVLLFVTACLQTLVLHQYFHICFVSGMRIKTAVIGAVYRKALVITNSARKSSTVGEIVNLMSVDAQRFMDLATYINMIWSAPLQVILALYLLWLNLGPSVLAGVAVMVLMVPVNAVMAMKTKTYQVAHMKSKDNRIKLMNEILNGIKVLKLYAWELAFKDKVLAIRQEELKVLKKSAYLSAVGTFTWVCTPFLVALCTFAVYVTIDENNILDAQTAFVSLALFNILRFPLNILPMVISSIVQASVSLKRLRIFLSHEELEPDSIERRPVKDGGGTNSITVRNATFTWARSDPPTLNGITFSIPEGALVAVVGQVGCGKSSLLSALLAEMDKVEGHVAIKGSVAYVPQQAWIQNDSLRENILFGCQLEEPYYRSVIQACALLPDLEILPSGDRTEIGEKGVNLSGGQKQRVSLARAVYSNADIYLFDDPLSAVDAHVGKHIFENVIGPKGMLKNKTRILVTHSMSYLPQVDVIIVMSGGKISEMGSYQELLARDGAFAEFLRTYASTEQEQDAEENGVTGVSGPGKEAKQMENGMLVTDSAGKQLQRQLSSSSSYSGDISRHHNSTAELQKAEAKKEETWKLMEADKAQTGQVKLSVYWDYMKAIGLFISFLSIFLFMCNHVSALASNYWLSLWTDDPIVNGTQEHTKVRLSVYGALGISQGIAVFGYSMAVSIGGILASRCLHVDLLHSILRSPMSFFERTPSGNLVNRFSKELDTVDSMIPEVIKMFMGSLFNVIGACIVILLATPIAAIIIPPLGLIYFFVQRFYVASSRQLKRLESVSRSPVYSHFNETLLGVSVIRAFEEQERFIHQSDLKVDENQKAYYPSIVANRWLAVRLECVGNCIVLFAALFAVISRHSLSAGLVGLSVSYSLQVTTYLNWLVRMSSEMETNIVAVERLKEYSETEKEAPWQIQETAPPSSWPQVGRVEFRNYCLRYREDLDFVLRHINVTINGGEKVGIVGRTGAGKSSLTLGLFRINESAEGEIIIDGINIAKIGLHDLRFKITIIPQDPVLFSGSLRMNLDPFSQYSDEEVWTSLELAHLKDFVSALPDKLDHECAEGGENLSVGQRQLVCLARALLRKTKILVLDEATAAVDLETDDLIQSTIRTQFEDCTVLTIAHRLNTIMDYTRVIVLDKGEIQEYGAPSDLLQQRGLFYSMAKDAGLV

[22] = target: T1, Broad substrate specificity ATP-binding cassette transporter ABCG2; experiment: Inhibition of ABCG2 in human MCF7/MX cells at 1 uM incubated for 2 hrs in presence of pheophorbide A by confocal laser scanning microscopic method; type: cell-based; conditions: mcf7x
In short: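 MCF-7/MX cells, 1×10^5 per dish, grown 48 h to 50-60% confluence, then switched to Krebs-HEPES buffer. Pheophorbide A (0.5 µM) applied with inhibitor (1 µM) for 2 h at 37 °C, 5% CO2. Confocal imaging at ex 405 nm, em 662-737 nm, stage at 37 °C; parental MCF-7 imaged for comparison.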

[23] = test system: MDCK-II; experiment: Cytotoxicity against MDCK2 cells over expressing human ABCG2 assessed as reduction in cell viability at 0.5 uM by after 3 days by MTT assay; type: functional, cell-based; conditions: Canis lupus familiaris, time 3.0 day
[24] = Up regulation of ABCG2 in MDCK2 cells at 0.5 uM after 4 days by Western blot analysis; type: functional, Canis lupus familiaris, MDCK-II; conditions: time 4 day; in short: as §4
[25] = Up regulation of ABCG2 in MDCK2 cells at 0.5 uM after 7 days by Western blot analysis; type: functional, Canis lupus familiaris, MDCK-II; conditions: time 7 day; in short: as §4
[26] = Effect on total ABCG2 in MDCK2 cells at 0.5 uM after 4 to 7 days by Western blot analysis; type: ADME, cell-based, Canis lupus familiaris; conditions: dog, mdck-ii, time 4-7 day; in short: as §4

## Cc1cc(Nc2ccc(C#N)c(C)c2)nc(-c2ccccc2)n1
[1]
  IC50: 0.0935 µM
[2]
  Emax at 2 h: 106%
[3]
  IC50: 0.175 µM
[4]
  Emax at 2 h: 76%
[5]
  fold change (FC): 2
[6]
  inhibition (INH): Active
[7]
  inhibition (INH): Active
[8]
  Tmin: 4.25 days
[9]
  EC50: 0.0173 µM
[10]
  GI50 at 72 h: 15.7 µM
[11]
  GI50 at 72 h: 15.7 µM
[12]
  selectivity ratio: 167
[13]
  selectivity ratio at 2 h: 90
[14]
  Activity: Non-Toxic
[15]
  Activity: Non-Toxic
[16]
  Activity: Non-Toxic
[17]
  Activity: 36%
[18]
  Activity: 24%

## Cc1cc(Nc2cccc(Cl)c2)nc(-c2ccccc2)n1
[1]
  IC50: 0.811 µM
[2]
  Emax at 2 h: 100%
[3]
  IC50: 1 µM
[4]
  Emax at 2 h: 100%
[19]
  IC50: 5.92 µM
[20]
  inhibition (INH): Not Active
[21]
  inhibition (INH): Not Active
[14]
  Activity: Non-Toxic
[15]
  Activity: Non-Toxic

## Cc1cc(Nc2ccc3nccnc3c2)nc(-c2ccccc2)n1
[3]
  IC50: 0.312 µM
[4]
  Emax at 2 h: 100%
[19]
  IC50: 13.4 µM
[14]
  Activity: Non-Toxic
[15]
  Activity: Non-Toxic
[22]
  inhibition (INH): Active

## CCc1c2c(nc3ccc(O)cc13)-c1cc3c(c(=O)n1C2)COC(=O)C3(O)CC (configuration not stated)
[23]
  Activity: inactive
[24]
  fold change (FC): 2
[25]
  fold change (FC): 5
[26]
  Activity: Non-Toxic
